In ChEMBL document CHEMBL1955810, “Thieno[2,3-d]pyrimidinedione derivatives as antibacterial agents” (Eur J Med Chem, 2012):
Values after ≈ are worked out from the molar mass of the structure shown.

Assays:
[1] = Toxicity in sheep RBC assessed as hemolysis at 25 times MIC after 1 hr; assay type: cell-based, Ovis aries, Erythrocyte; conditions: sheep red blood cells, read-out: Activity
Summary of the method: (§1)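 Sheep RBCs separated from plasma and white cells by centrifugation, washed twice in TBS (10 mM Tris, 150 mM NaCl, pH 7.0), diluted to 1%. Treated with increasing concentrations of compound in DMSO, 37 °C for 1 h, in duplicate. Supernatant absorbance at 414 nm for hemoglobin release; DMSO set as 0%, 1% Triton X as 100% hemolysis.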

[2] = Therapeutic index, ratio of LD50 for mouse NIH/3T3 cells to MIC for vancomycin-resistant Staphylococcus aureus MI; assay type: cell-based; conditions: read-out: TI
Summary of the method: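 Index computed as LD50 from NIH-3T3 MTS viability (24 h exposure, 10–100 mg/L, nonlinear regression) divided by VRSA MIC from broth microdilution (5 × 10⁵ CFU/mL, 35°C, 18–24 h, visual read).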

[3] = Cytotoxicity against mouse NIH/3T3 cells after 24 hrs by MTS assay; assay type: cell-based, NIH3T3; conditions: read-out: LD50
Summary of the method: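 NIH-3T3 mouse embryo fibroblasts kept in DMEM with 10% FBS, about 10,000 cells per well, attached overnight. Treated 24 h with 10, 25, 50 or 100 mg/L compound (DMSO) in DMEM/FBS. MTS added in fresh DMEM for 1 h at 37 °C, absorbance at 490 nm. Four replicates, media negative and 5% DMSO positive controls. Viability relative to untreated cells; LD50 by nonlinear regression.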

[4] = test system: Staphylococcus aureus; assay: Antibacterial activity against vancomycin-intermediate Staphylococcus aureus Mu50 after 18 to 24 hrs by broth microdilution method; assay type: functional
Summary of the method: (§2)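 Strains grown overnight at 35°C on tryptic soy agar; 0.5 McFarland saline suspension diluted in Mueller-Hinton broth, final inoculum 5 × 10⁵ CFU/mL. Twofold serial dilutions, final 0.06 to 32 mg/L, in MHB; incubated 35°C for 18–24h. MIC read visually as lowest concentration preventing growth.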

[5] = test system: Staphylococcus aureus; assay: Antibacterial activity against methicillin-resistant Staphylococcus aureus 494 after 18 to 24 hrs by broth microdilution method; assay type: functional
Summary of the method: (§3)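 MIC by broth microdilution in Mueller-Hinton broth. Strains grown overnight at 35°C on tryptic soy agar, suspended in saline to 0.5 McFarland, diluted in MHB, final inoculum 5 × 10⁵ CFU/mL. Twofold serial dilutions, final 0.06 to 32 mg/L. Incubated 35°C for 18–24 h. MIC read visually as lowest concentration preventing growth.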

[6] = test system: Staphylococcus aureus; assay: Antibacterial activity against vancomycin-resistant Staphylococcus aureus MI after 18 to 24 hrs by broth microdilution method; assay type: functional; summary of the method: as §3
[7] = test system: Streptococcus pneumoniae; assay: Antibacterial activity against Streptococcus pneumoniae ATCC 49619 after 18 to 24 hrs by broth microdilution method; assay type: functional; summary of the method: as §2
[8] = test system: Enterococcus faecium; assay: Antibacterial activity against vancomycin-resistant Enterococcus faecium 7303 after 18 to 24 hrs by broth microdilution method; assay type: functional; summary of the method: as §3
[9] = test system: Escherichia coli; assay: Antibacterial activity against Escherichia coli ATCC 25922 after 18 to 24 hrs by broth microdilution method; assay type: functional; summary of the method: as §2
[10] = test system: Pseudomonas aeruginosa; assay: Antibacterial activity against Pseudomonas aeruginosa ATCC 27853 after 18 to 24 hrs by broth microdilution method; assay type: functional; summary of the method: as §2
[11] = test system: Klebsiella pneumoniae; assay: Antibacterial activity against Klebsiella pneumoniae CEF 3978 after 18 to 24 hrs by broth microdilution method; assay type: functional; summary of the method: as §2
[12] = test system: Klebsiella aerogenes; assay: Antibacterial activity against Enterobacter aerogenes CEF 3978 after 18 to 24 hrs by broth microdilution method; assay type: functional; summary of the method: as §2
[13] = Toxicity in sheep RBC assessed as hemolysis at 50 times MIC after 1 hr; assay type: cell-based, Ovis aries, Erythrocyte; conditions: sheep red blood cells, read-out: Activity; summary of the method: as §1

Row | SMILES | hemolysis at 1 h, 25 times MIC [1] [%] | selectivity ratio [2] | CC50 at 24 h [3] [µg/mL] | MIC [4] [µg/mL] | MIC [5] [µg/mL] | MIC [6] [µg/mL] | MIC [7] [µg/mL] | MIC [8] [µg/mL] | MIC [9] [µg/mL] | MIC [10] [µg/mL] | MIC [11] [µg/mL] | MIC [12] [µg/mL] | hemolysis at 1 h, 50 times MIC [13] [%]
1 | CC(C)C1Cc2sc3[nH]c(=O)n(C/C=C/c4ccc(O)cc4)c(=O)c3c2C(Cc2ccccc2)C1 (stereo unspecified) | 7 | 5 | 42 (≈ 86.3 µM) | 16 (≈ 32.9 µM) | 16 (≈ 32.9 µM) | 8 (≈ 16.4 µM) | 32 (≈ 65.8 µM) | 8 (≈ 16.4 µM) | 32 (≈ 65.8 µM) | 16 (≈ 32.9 µM) | 32 (≈ 65.8 µM) | 32 (≈ 65.8 µM) | –
2 | CCOC(=O)c1sc2[nH]c(=O)n(C/C=C/c3ccc(O)cc3)c(=O)c2c1CCc1ccccc1 | – | 26 | 52 (≈ 109 µM) | 2 (≈ 4.2 µM) | 2 (≈ 4.2 µM) | 2 (≈ 4.2 µM) | 8 (≈ 16.8 µM) | 4 (≈ 8.39 µM) | > 32 | 32 (≈ 67.1 µM) | 32 (≈ 67.1 µM) | 16 (≈ 33.6 µM) | 2
3 | COc1ccc(/C=C/Cn2c(=O)[nH]c3sc4c(c3c2=O)C(Cc2ccccc2)CC(C(C)C)C4)cc1 (stereo unspecified) | – | 4 | 120 (≈ 240 µM) | > 32 | > 32 | > 32 | 32 (≈ 63.9 µM) | > 32 | > 32 | > 32 | > 32 | 32 (≈ 63.9 µM) | –
4 | CCOC(=O)c1sc2[nH]c(=O)n(C/C=C/c3ccc(OC)cc3)c(=O)c2c1CCc1ccccc1 | – | 3 | 98 (≈ 200 µM) | > 32 | > 32 | > 32 | > 32 | > 32 | > 32 | > 32 | > 32 | 8 (≈ 16.3 µM) | –
5 | CCOC(=O)c1c(NC(=O)NC/C=C/c2ccc(O[Si](C)(C)C(C)(C)C)cc2)sc2c1C(Cc1ccccc1)CC(C(C)C)C2 (stereo unspecified) | – | – | – | > 32 | > 32 | > 32 | > 32 | > 32 | > 32 | > 32 | > 32 | > 32 | –
6 | CCOC(=O)c1sc(NC(=O)NC/C=C/c2ccc(O[Si](C)(C)C(C)(C)C)cc2)c(C(=O)OCC)c1CCc1ccccc1 | – | – | – | > 32 | > 32 | > 32 | > 32 | > 32 | > 32 | > 32 | > 32 | > 32 | –
7 | CCOC(=O)c1sc(NC(=O)NC/C=C/c2ccc(OC)cc2)c(C(=O)OCC)c1CCc1ccccc1 | – | – | – | > 32 | > 32 | > 32 | > 32 | > 32 | > 32 | > 32 | > 32 | > 32 | –
8 | CN[C@H](CC(C)C)C(=O)N[C@H]1C(=O)N[C@@H](CC(N)=O)C(=O)N[C@H]2C(=O)N[C@H]3C(=O)N[C@H](C(=O)N[C@H](C(=O)O)c4cc(O)cc(O)c4-c4cc3ccc4O)[C@H](O)c3ccc(c(Cl)c3)Oc3cc2cc(c3O[C@@H]2O[C@H](CO)[C@@H](O)[C@H](O)[C@H]2O[C@H]2C[C@](C)(N)[C@H](O)[C@H](C)O2)Oc2ccc(cc2Cl)[C@H]1O [VANCOMYCIN] | – | – | – | – | – | – | 0.5 (≈ 0.345 µM) | > 32 | – | > 32 | – | – | –
